From ChEMBL document CHEMBL4725418, “Design, Synthesis, and Structure-Activity Relationship Studies of Dual Inhibitors of Soluble Epoxide Hydrolase and 5-Lipoxygenase” (J Med Chem, 2020) come the findings set out here.

In brackets after ≈: the same amount, converted by molar mass. Activity calls are given as the source filed them. No cut-off for these calls is given here.

Series [1] deals with T1, Polyunsaturated fatty acid lipoxygenase ALOX15 (Homo sapiens) (UniProt P16050).
T1 sequence (whole entry): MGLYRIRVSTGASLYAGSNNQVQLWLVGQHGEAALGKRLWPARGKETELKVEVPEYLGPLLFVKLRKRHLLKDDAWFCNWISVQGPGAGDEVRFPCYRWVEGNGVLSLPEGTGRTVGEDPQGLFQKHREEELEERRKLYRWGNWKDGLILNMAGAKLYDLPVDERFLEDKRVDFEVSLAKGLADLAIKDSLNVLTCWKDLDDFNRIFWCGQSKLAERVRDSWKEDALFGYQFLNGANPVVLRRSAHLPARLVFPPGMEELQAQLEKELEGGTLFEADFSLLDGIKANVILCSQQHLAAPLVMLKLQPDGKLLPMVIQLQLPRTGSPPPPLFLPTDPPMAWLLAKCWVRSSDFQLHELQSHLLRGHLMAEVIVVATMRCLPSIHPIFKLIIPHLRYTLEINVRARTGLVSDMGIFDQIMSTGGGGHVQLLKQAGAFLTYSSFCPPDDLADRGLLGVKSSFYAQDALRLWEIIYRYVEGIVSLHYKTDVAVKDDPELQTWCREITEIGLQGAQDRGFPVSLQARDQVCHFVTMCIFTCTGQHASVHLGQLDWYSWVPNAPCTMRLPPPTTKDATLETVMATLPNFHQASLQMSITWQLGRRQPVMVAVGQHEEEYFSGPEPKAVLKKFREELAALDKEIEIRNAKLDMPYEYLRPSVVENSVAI
The series is described as follows: Activation of 15-LOX in human PMNL pre-incubated for 15 mins before addition of AA and A23187 and measured after 10 mins by HPLC/UV assay. The settings on record: filed as activator, time 25.0 min.

Series [2] addresses T2, Bifunctional epoxide hydrolase 2 (Homo sapiens, UniProt P34913).
T2 sequence (P34913 whole entry): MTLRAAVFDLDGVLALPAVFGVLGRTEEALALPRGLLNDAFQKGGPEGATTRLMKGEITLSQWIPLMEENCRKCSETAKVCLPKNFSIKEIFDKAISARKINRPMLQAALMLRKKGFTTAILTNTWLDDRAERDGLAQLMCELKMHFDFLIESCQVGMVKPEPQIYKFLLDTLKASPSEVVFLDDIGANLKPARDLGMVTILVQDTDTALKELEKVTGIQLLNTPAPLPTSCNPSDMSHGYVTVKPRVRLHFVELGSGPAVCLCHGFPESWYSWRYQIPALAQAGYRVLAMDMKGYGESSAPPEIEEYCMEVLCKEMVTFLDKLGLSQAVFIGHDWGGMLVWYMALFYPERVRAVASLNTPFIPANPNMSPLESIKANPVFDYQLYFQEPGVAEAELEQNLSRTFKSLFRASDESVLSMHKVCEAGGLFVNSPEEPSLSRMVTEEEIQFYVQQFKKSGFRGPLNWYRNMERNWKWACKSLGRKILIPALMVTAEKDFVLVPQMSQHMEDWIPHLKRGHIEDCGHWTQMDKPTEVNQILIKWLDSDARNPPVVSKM
The experiment in a line: Inhibition of human sEH (1 to 555 residues) expressed in Escherichia coli BL21-(DE3) using PHOME substrate incubated for 30 to 45 mins by fluorescence based assay.

Series [3] is described as follows: Solubility in pH 7.4 DPBS buffer. It is filed as physicochemical.
Series [4] has as its system Mus musculus. The series is described as follows: Anti-inflammatory activity in C57BL/6 mouse model of unilateral ureter obstruction-induced kidney inflammation and fibrosis assessed as reduction in Ccl2 mRNA expression at 3 mg/kg, ip dosed daily for 7 days by real-time qPCR analysis. As to conditions: time 7.0 day. It is filed as functional, organism-based. A digest of the protocol:
(§1)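 Mice with unilateral ureter obstruction to induce kidney inflammation and fibrosis, given compound or vehicle intraperitoneally. Ligated (UUO) and contralateral kidneys taken at day 7. Fibrosis read by AZAN and Sirius Red staining, with Sirius Red imaged under bright and polarized light. Macrophages detected by F4/80 staining, quantified as positive area. Col1a1, FN1, TNFα and Ccl2 mRNA measured in whole-kidney homogenates by real-time qRT-PCR normalized to GAPDH.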
In general terms: Real-time PCR tracks product formation cycle by cycle.

The test system of series [5] is Mus musculus. The series is described as follows: Anti-fibrotic activity in C57BL/6 mouse model of unilateral ureter obstruction-induced kidney inflammation and fibrosis assessed as inhibition of tubulo-interstitial fibrosis by measuring reduced blue staining of collagen fibers in AZAN-stained sections at 3 mg/kg, ip dosed daily for 7 days by AZAN trichrome staining method. It is filed as functional, organism-based. The settings on record: time 7.0 day. A digest of the protocol:
as §1

A word on the IC50: it is the concentration at which inhibition is half-maximal. A low value points to higher potency. The solubility is how much of the substance goes into solution per volume. `C[C@H](C#Cc1cccc(C(=O)NCCC(c2ccc(F)cc2)c2ccc(F)cc2)c1)N(O)C(N)=O`: the outcome (in series [1]; with Mus musculus [4]; in the series on Mus musculus [5]) was Active. Further, 1.2 nM corresponded to half-maximal inhibition in series [2] (IC50). In series [3], this compound returned a solubility of 3 µM (≈ 1.43 µg/mL).
